{"data": "Results from different studies", "cell line": "MCF7", "read-out": "cell growth or viability", "note": "Lines come from different studies, so protocols differ."}
{"SMILES": "COc1cc(C(CC(=O)c2ccc(Br)cc2)NCCc2ccc(O)c(O)c2)ccc1O (stereo not drawn)", "assay": "MTT", "GI50": "20 nM"}
{"SMILES": "COc1cc2c(OC)nc3c4cc5c(cc4cc(OCCCN4CCC(N6CCCCC6)CC4)c3c2cc1OC)OCO5", "assay": "MTT", "conditions": "72 h", "GI50": "1500 nM"}
{"SMILES": "COc1ccc(C(=O)/C=C/c2cccnc2)cc1S(N)(=O)=O", "assay": "SRB", "conditions": "48 h", "GI50": "4900 nM"}
{"SMILES": "COc1cc(C(CC(C)=O)NCCc2ccc(O)c(O)c2)ccc1O (stereo not drawn)", "assay": "MTT", "GI50": "22400 nM"}
{"SMILES": "COc1ccc(C(=O)/C=C/c2cccc3ccccc23)cc1S(N)(=O)=O", "assay": "SRB", "conditions": "48 h", "GI50": "2100 nM"}
{"SMILES": "COc1cc2c(cc1O)CC[C@@H]1[C@@H]2CC[C@]2(C)[C@@H](O)CC[C@@H]12", "assay": "SRB", "conditions": "96 h", "GI50": "600 nM"}
{"SMILES": "Cc1ccc(C)c(COc2cc(NC(=O)c3ccc4c(c3)OCO4)ccc2N(C)S(C)(=O)=O)c1", "assay": "SRB", "conditions": "48 h", "GI50": "120 nM"}
{"SMILES": "COc1cccc(Oc2ccccc2NC(=O)CNC(=O)c2cccc3ccccc23)c1", "assay": "SRB", "conditions": "48 h", "GI50": "100 nM"}
{"SMILES": "COc1cc2c(OC)nc3c4cc5c(cc4cc(OCCN(C)C)c3c2cc1OC)OCO5", "assay": "MTT", "conditions": "72 h", "GI50": "> 100000 nM"}
{"SMILES": "COc1cccc2c1C(=O)c1c(O)c3c(c(O)c1C2=O)C[C@@](O)(C(=O)CO)C[C@@H]3O[C@H]1C[C@H](N)[C@H](O)[C@H](C)O1", "assay": "MTT", "GI50": "20 nM"}
{"SMILES": "COc1ccc(C(=O)/C=C/c2cc3c(cc2Br)OCO3)cc1S(N)(=O)=O", "assay": "SRB", "conditions": "48 h", "GI50": "3800 nM"}
{"SMILES": "CCN(CC)CCCOc1cc2cc3c(cc2c2nc(OC)c4cc(OC)c(OC)cc4c12)OCO3", "assay": "MTT", "conditions": "72 h", "GI50": "23000 nM"}
{"SMILES": "COc1ccc(C(=O)/C=C/c2cccc(Cl)c2Cl)cc1S(N)(=O)=O", "assay": "SRB", "conditions": "48 h", "GI50": "3200 nM"}
{"SMILES": "COc1ccc(-c2ccc(-c3ccc(C(=N)N)nc3)s2)cc1", "assay": "SRB", "GI50": "1740 nM"}
{"SMILES": "COc1cc2c(OC)nc3c4cc5c(cc4cc(O)c3c2cc1OC)OCO5", "assay": "MTT", "conditions": "72 h", "GI50": "13000 nM"}
{"SMILES": "COc1ccc(C(=O)/C=C/c2c(F)cccc2Cl)cc1S(N)(=O)=O", "assay": "SRB", "conditions": "48 h", "GI50": "2200 nM"}
{"SMILES": "COc1cc(C(CC(N)=O)NCCc2ccc(O)c(O)c2)ccc1O (stereo not drawn)", "assay": "MTT", "GI50": "26200 nM"}
{"SMILES": "CN1CCN(c2ccc(Nc3ncc4cc(C#N)c(=O)n(C5CCCC5)c4n3)cc2)CC1", "assay": "resazurin", "conditions": "96 h", "GI50": "150 nM"}
